# Source: ChEMBL document CHEMBL1150208, “Production of anti-tumor-promoting iridoid glucosides in Genipa americana and its cell cultures” (J Nat Prod, 1991)
# Test system: not listed separately
# Test: Cytotoxicity against human Raji cells assessed as cell viability at 1000 molar ratio after 48 hrs by trypan blue assay
# Assay type: cell-based
# Details: read-out: Activity
# Method in brief: (§1)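 Raji cells were treated together with TPA (32 pmol), n-butyrate and test substance in 0.25% phosphate buffer solution (pH 7.2). Dose is expressed as molar ratio to TPA. After 48 h, cells were stained with Trypan Blue and surviving cells were counted to give viability %.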
row,Structure (SMILES),"viability at 48 h, 1000 molar ratio"
1,COC(=O)C1=CO[C@@H](O[C@@H]2O[C@H](CO)[C@@H](O)[C@H](O)[C@H]2O)[C@H]2[C@@H]1C=C[C@@]2(O)CO [GARDENOSIDE],80%
2,COC(=O)C1=CO[C@@H](O)[C@@H]2C(CO)=CC[C@H]12 [GENIPIN],80%
3,COC(=O)C1=CO[C@@H](O[C@@H]2O[C@H](CO)[C@@H](O)[C@H](O)[C@H]2O)[C@@H]2C(CO)=CC[C@H]12 [GENIPOSIDE],80%
4,O=C(O)C1=CO[C@@H](O[C@@H]2O[C@H](CO)[C@@H](O)[C@H](O)[C@H]2O)[C@@H]2C(CO)=CC[C@H]12 [GENIPOSIDIC ACID],80%
5,O=CC1=CO[C@@H](O[C@@H]2O[C@H](CO)[C@@H](O)[C@H](O)[C@H]2O)[C@@H]2C(CO)=CC[C@H]12 [TARENNOSIDE],80%
6,CC1=C(/C=C/C(C)=C/C=C/C(C)=C/C(=O)O)C(C)(C)CCC1 [TRETINOIN],10%

# Test system: Raji
# Test: Inhibition of TPA-induced EBV-early antigen activation in human Raji cells assessed as EA activation at 1000 molar ratio after 48 hrs relative to TPA
# Assay type: cell-based
# Details: human gammaherpesvirus 4
# Method in brief: (§2)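 EBV early antigen activation was induced in Raji cells with TPA (32 pmol) and n-butyrate. Test substance was dosed as a molar ratio to TPA in 0.25% phosphate buffer (pH 7.2) for 48 h. Activation is expressed as % of the TPA-only positive control (=100), reported as mean ± SD.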
row,Structure (SMILES),EA activation (% of TPA-only control)
1,COC(=O)C1=CO[C@@H](O[C@@H]2O[C@H](CO)[C@@H](O)[C@H](O)[C@H]2O)[C@H]2[C@@H]1C=C[C@@]2(O)CO [GARDENOSIDE],92.6%
2,COC(=O)C1=CO[C@@H](O)[C@@H]2C(CO)=CC[C@H]12 [GENIPIN],11.5%
3,COC(=O)C1=CO[C@@H](O[C@@H]2O[C@H](CO)[C@@H](O)[C@H](O)[C@H]2O)[C@@H]2C(CO)=CC[C@H]12 [GENIPOSIDE],62.4%
4,O=C(O)C1=CO[C@@H](O[C@@H]2O[C@H](CO)[C@@H](O)[C@H](O)[C@H]2O)[C@@H]2C(CO)=CC[C@H]12 [GENIPOSIDIC ACID],34.8%
5,O=CC1=CO[C@@H](O[C@@H]2O[C@H](CO)[C@@H](O)[C@H](O)[C@H]2O)[C@@H]2C(CO)=CC[C@H]12 [TARENNOSIDE],30.5%
6,CC1=C(/C=C/C(C)=C/C=C/C(C)=C/C(=O)O)C(C)(C)CCC1 [TRETINOIN],30%

# Test system: Raji
# Test: Inhibition of TPA-induced EBV-early antigen activation in human Raji cells assessed as EA activation at 10 molar ratio after 48 hrs relative to TPA
# Assay type: cell-based
# Details: human gammaherpesvirus 4
# Method in brief: as §2
row,Structure (SMILES),EBV-EA activation (% of TPA control)
1,COC(=O)C1=CO[C@@H](O[C@@H]2O[C@H](CO)[C@@H](O)[C@H](O)[C@H]2O)[C@H]2[C@@H]1C=C[C@@]2(O)CO [GARDENOSIDE],100%
2,COC(=O)C1=CO[C@@H](O)[C@@H]2C(CO)=CC[C@H]12 [GENIPIN],100%
3,COC(=O)C1=CO[C@@H](O[C@@H]2O[C@H](CO)[C@@H](O)[C@H](O)[C@H]2O)[C@@H]2C(CO)=CC[C@H]12 [GENIPOSIDE],100%
4,O=C(O)C1=CO[C@@H](O[C@@H]2O[C@H](CO)[C@@H](O)[C@H](O)[C@H]2O)[C@@H]2C(CO)=CC[C@H]12 [GENIPOSIDIC ACID],100%
5,O=CC1=CO[C@@H](O[C@@H]2O[C@H](CO)[C@@H](O)[C@H](O)[C@H]2O)[C@@H]2C(CO)=CC[C@H]12 [TARENNOSIDE],100%

# Test system: Raji
# Test: Inhibition of TPA-induced EBV-early antigen activation in human Raji cells assessed as EA activation at 100 molar ratio after 48 hrs relative to TPA
# Assay type: cell-based
# Details: human gammaherpesvirus 4
# Method in brief: as §2
row,Structure (SMILES),EA activation relative to TPA control
1,COC(=O)C1=CO[C@@H](O[C@@H]2O[C@H](CO)[C@@H](O)[C@H](O)[C@H]2O)[C@H]2[C@@H]1C=C[C@@]2(O)CO [GARDENOSIDE],100%
2,COC(=O)C1=CO[C@@H](O)[C@@H]2C(CO)=CC[C@H]12 [GENIPIN],64.2%
3,COC(=O)C1=CO[C@@H](O[C@@H]2O[C@H](CO)[C@@H](O)[C@H](O)[C@H]2O)[C@@H]2C(CO)=CC[C@H]12 [GENIPOSIDE],100%
4,O=C(O)C1=CO[C@@H](O[C@@H]2O[C@H](CO)[C@@H](O)[C@H](O)[C@H]2O)[C@@H]2C(CO)=CC[C@H]12 [GENIPOSIDIC ACID],91.8%
5,O=CC1=CO[C@@H](O[C@@H]2O[C@H](CO)[C@@H](O)[C@H](O)[C@H]2O)[C@@H]2C(CO)=CC[C@H]12 [TARENNOSIDE],88.1%
6,CC1=C(/C=C/C(C)=C/C=C/C(C)=C/C(=O)O)C(C)(C)CCC1 [TRETINOIN],67%

# Test system: Raji
# Test: Inhibition of TPA-induced EBV-early antigen activation in human Raji cells assessed as EA activation at 500 molar ratio after 48 hrs relative to TPA
# Assay type: cell-based
# Details: human gammaherpesvirus 4
# Method in brief: as §2
row,Structure (SMILES),EA activation (% of TPA control)
1,COC(=O)C1=CO[C@@H](O[C@@H]2O[C@H](CO)[C@@H](O)[C@H](O)[C@H]2O)[C@H]2[C@@H]1C=C[C@@]2(O)CO [GARDENOSIDE],100%
2,COC(=O)C1=CO[C@@H](O)[C@@H]2C(CO)=CC[C@H]12 [GENIPIN],44.2%
3,COC(=O)C1=CO[C@@H](O[C@@H]2O[C@H](CO)[C@@H](O)[C@H](O)[C@H]2O)[C@@H]2C(CO)=CC[C@H]12 [GENIPOSIDE],91%
4,O=C(O)C1=CO[C@@H](O[C@@H]2O[C@H](CO)[C@@H](O)[C@H](O)[C@H]2O)[C@@H]2C(CO)=CC[C@H]12 [GENIPOSIDIC ACID],80.5%
5,O=CC1=CO[C@@H](O[C@@H]2O[C@H](CO)[C@@H](O)[C@H](O)[C@H]2O)[C@@H]2C(CO)=CC[C@H]12 [TARENNOSIDE],72.8%

# Test system: not listed separately
# Test: Cytotoxicity against human Raji cells assessed as cell viability at 100 molar ratio after 48 hrs by trypan blue assay
# Assay type: cell-based
# Details: read-out: Activity
# Method in brief: as §1
row,Structure (SMILES),"viability at 48 h, 100 molar ratio"
1,CC1=C(/C=C/C(C)=C/C=C/C(C)=C/C(=O)O)C(C)(C)CCC1 [TRETINOIN],40%
